A short description of data set [1]: Cytotoxicity against mouse […] cells at 10 uM after 24 hrs by MTT assay. On the technique in general: Tetrazolium assays rely on reduction of a dye to a coloured formazan, in cell work by metabolically active cells.
In data set [2] the target is T1, Prostaglandin G/H synthase 2 (Homo sapiens) (UniProt P35354).
T1 sequence (whole entry): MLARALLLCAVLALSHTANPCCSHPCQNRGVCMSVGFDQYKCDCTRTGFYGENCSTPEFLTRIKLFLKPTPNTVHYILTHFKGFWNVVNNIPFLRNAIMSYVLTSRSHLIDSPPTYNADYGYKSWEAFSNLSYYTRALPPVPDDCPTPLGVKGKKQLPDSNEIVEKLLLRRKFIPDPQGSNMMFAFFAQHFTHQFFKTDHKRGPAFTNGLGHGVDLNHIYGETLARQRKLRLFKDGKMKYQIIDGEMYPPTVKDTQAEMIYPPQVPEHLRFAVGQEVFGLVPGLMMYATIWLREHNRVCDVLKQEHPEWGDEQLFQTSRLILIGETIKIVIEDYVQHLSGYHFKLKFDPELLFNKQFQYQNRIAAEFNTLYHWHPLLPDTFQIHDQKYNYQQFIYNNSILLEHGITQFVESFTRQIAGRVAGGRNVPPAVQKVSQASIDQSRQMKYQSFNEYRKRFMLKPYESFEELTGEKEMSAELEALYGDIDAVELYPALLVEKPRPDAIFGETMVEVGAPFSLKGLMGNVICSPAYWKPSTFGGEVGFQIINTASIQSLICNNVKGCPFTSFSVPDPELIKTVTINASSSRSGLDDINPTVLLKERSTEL
Put plainly: Inhibition of human COX2 at 10 uM preincubated for 5 mins measured after 5 mins.

Data set [3] concerns the target T2, Polyunsaturated fatty acid lipoxygenase ALOX12 (Homo sapiens) (UniProt P18054).
T2 sequence (whole entry): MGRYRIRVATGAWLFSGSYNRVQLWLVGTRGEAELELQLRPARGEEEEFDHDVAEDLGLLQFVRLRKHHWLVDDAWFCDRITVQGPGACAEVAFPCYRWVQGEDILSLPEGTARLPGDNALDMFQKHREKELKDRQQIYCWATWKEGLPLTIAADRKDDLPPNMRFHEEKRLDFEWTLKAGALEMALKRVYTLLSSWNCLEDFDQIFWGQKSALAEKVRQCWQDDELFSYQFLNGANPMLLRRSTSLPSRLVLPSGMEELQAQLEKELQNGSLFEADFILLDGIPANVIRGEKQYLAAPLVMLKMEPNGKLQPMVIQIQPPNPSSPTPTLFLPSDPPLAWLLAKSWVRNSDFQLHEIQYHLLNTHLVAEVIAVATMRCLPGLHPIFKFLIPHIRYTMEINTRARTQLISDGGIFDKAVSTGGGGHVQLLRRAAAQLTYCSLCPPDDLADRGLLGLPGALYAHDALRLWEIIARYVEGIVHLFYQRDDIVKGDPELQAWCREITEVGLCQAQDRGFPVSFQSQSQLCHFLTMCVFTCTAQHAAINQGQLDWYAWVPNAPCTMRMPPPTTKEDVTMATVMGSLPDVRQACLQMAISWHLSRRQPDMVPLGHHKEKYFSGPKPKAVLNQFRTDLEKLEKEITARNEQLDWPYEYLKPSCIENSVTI
Put plainly: Inhibition of 12-lipoxygenase in A23187-stimulated human platelets assessed as reduction of 12(S)-H(P)ETE formation preincubated 15 mins by RP-HPLC analysis.

The target of data set [4] is T3, Polyunsaturated fatty acid 5-lipoxygenase (Homo sapiens) (UniProt P09917).
T3 sequence (whole entry): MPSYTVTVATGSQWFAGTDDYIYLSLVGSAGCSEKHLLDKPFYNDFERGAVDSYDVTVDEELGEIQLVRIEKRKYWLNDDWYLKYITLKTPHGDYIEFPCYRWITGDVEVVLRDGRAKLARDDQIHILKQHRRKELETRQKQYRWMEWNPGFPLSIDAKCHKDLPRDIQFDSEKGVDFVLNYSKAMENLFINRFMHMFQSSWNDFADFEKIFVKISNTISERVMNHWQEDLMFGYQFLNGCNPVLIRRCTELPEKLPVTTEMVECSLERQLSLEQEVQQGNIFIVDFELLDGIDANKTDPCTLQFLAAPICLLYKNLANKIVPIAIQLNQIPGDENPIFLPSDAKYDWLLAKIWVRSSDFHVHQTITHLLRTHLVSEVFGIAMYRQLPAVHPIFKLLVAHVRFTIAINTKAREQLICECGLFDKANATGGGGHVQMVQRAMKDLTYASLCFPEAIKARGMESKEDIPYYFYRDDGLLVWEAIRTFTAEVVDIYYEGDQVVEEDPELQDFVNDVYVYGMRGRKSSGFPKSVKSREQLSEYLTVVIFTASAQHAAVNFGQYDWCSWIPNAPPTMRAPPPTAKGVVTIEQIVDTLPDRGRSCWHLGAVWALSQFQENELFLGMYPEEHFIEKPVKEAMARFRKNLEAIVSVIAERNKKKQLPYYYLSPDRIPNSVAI
The data set is described as follows: Inhibition of 5-lipoxygenase in A23187-stimulated human PMNL assessed as inhibition of 15-H(p)ETE formation preincubated 15 mins by RP-HPLC analysis.

The target in data set [5] is T4, Polyunsaturated fatty acid lipoxygenase ALOX15 (Homo sapiens) (UniProt P16050).
T4 sequence (whole entry): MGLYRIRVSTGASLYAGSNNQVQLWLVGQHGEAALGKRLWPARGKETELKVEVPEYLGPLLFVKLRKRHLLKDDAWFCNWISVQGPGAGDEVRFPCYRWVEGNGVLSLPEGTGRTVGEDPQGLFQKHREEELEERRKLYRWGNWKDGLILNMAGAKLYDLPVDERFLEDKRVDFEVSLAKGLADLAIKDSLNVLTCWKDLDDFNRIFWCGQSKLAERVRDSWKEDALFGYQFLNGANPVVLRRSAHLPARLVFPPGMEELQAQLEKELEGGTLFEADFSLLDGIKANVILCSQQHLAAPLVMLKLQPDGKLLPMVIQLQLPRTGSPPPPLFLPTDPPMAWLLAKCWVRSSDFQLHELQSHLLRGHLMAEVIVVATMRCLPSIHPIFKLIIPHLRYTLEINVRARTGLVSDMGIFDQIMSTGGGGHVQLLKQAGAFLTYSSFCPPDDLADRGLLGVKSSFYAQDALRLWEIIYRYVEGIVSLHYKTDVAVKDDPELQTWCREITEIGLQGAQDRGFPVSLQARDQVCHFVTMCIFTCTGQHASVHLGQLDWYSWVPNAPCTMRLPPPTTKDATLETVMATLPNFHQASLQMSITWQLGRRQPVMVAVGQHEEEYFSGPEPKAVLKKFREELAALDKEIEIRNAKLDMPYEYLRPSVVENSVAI
Put plainly: Inhibition of 15-lipoxygenase in A23187-stimulated human PMNL assessed as inhibition of 15-H(p)ETE formation preincubated 15 mins by RP-HPLC analysis.

For data set [6], the system named is A549. The data set is described as follows: Antiinflammatory activity in human A549 cells assessed as inhibition of IL-1beta-induced mPGES1 expression at 10 uM treated 30 mins prior to IL-1beta challenge measured after 48 hrs by Western blot analysis relative to control. The format is functional, cell-based. The procedure, abridged: (§1)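 A549 cells (DMEM high glucose, 10% heat-inactivated FCS, penicillin/streptomycin, 37 °C, 5% CO2) pre-incubated 30 min with compound or vehicle (DMSO, 0.3%), then IL-1b (2 ng/mL) added. After 48 h, cells lysed; mPGES-1 protein analysed by Western blot with b-actin as loading control. Bands semi-quantified by densitometry as % of uninhibited DMSO control, mean SD, n = 3.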
(In western blotting, separated proteins are transferred to a membrane and probed.)

The next data set deals with T5, Prostaglandin E synthase (Homo sapiens, UniProt O14684).
T5 sequence (O14684 whole entry): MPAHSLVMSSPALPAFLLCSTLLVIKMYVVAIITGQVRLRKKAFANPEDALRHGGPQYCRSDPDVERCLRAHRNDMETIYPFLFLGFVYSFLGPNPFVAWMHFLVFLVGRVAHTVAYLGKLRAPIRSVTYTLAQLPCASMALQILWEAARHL
Put plainly: Inhibition of mPGES-1-mediated PGE2 formation in IL-1beta-stimulated human A549 cells preincubated for 10 mins measured after 1 min by RP-HPLC analysis. The format is cell-based. The procedure, abridged: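 Microsomes from A549 cells treated 48 h with 1 ng/mL IL-1b, isolated by sonication and differential centrifugation (10,000×g 10 min, 174,000×g 1 h, 4 °C). Diluted in 0.1 M potassium phosphate pH 7.4 with 2.5 mM glutathione. Pre-incubated with compound or vehicle on ice, then 20 µM PGH2 added. PGE2 measured by RP-HPLC as % of DMSO control, mean S.E., n = 3–4.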

The nature of data set [7]: Inhibition of His-tagged human recombinant cPLA2alpha expressed in baculovirus infected insect sf9 cells assessed as inhibition of arachidonic acid formation after 1 hr by RP-HPLC analysis.
The nature of data set [8]: Cytotoxicity against human primary monocytes at 10 uM after 24 hrs by MTT assay. The following applies: monocyte.
In data set [9] the target is T6, Prostaglandin G/H synthase 1 (Ovis aries) (UniProt P05979).
T6 sequence (whole entry): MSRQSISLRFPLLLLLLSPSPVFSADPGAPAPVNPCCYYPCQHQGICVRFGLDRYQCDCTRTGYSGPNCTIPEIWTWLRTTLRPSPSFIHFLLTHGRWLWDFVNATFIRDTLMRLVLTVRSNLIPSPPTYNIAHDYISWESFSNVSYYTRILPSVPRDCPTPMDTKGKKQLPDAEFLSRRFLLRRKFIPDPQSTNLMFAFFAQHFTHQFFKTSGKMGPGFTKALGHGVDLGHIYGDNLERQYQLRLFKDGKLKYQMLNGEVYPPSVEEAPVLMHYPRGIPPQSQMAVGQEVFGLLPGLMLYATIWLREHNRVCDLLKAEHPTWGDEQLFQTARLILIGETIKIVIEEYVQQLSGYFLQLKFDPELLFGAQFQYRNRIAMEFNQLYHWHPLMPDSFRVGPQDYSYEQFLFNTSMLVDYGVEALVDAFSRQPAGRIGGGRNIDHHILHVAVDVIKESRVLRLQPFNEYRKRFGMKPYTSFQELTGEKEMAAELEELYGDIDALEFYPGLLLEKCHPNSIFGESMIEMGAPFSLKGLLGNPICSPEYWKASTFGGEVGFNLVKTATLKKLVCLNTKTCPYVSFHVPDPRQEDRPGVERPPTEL
Put plainly: Inhibition of ovine COX1 at 10 uM preincubated for 5 mins measured after 5 mins.

In data set [10] the test system is A549. The data set is described as follows: Antiinflammatory activity in human A549 cells assessed as inhibition of IL-1beta-induced mPGES1 expression at 1 uM treated 30 mins prior to IL-1beta challenge measured after 48 hrs by Western blot analysis relative to control. The format is functional, cell-based. The method in brief: as §1

Active and inactive are the calls of the source. The rule behind the calls is not given here.

Broadly, the inhibition is the relative decrease from the control value, in per cent. The term IC50 denotes the concentration at which inhibition is half-maximal. A higher IC50 goes with a need for much substance. Consider `O=C1OC(O)C(c2ccc(C(=O)Nc3ccccc3)cc2)=C1Br` (stereo not drawn), for which the Activity result in [1] and in data set [8] was “Non-toxic” throughout. In addition, the inhibition result (in data set [2]; in [3]; in data set [5]; in the data set with A549 [6]; in data set [7]; in data set [9]) was “inactive” each time. For the same molecule, the inhibition in data set [4] turned out to be 22%. For the same molecule, the IC50 at Prostaglandin E synthase was 0.9 µM.

Regarding `O=C1OC(O)C(c2cccc(C(=O)N3CCCC3)c2)=C1Br` (stereo not drawn), in the data set with A549 [6], the inhibition entry was “inactive”.

For `O=C1OC(O)C(c2ccc(C(=O)N3CCOCC3)cc2)=C1Br` (stereo not drawn), in the data set on A549 [6], the inhibition entry was “inactive”.

Turning to `O=C1OC(O)C(c2cccc(C(=O)Nc3ccccc3)c2)=C1Br` (stereo not drawn), the inhibition entry in the data set with A549 [6] is “inactive”.

Consider `O=C1OC(O)C(c2ccc(C(=O)NCc3ccccc3)cc2)=C1Br` (stereo not drawn), for which the inhibition result in the data set on A549 [6] was “inactive”. This molecule registered a 50% inhibitory concentration (IC50) against Prostaglandin E synthase of 5.6 µM.

For the molecule `O=C1OC(O)C(c2cccc(C(=O)NCc3ccccc3)c2)=C1Br` (stereo not drawn), in the data set with A549 [6], the inhibition result was “inactive”.

Consider `O=C1OC(O)C(c2ccc(C(=O)N3CCNCC3)cc2)=C1Br` (stereo not drawn), for which the inhibition entry in the data set with A549 [6] was “inactive”.

On to `O=C1OC(O)C(c2cccc(C(=O)N3CCCCC3)c2)=C1Br` (stereo not drawn), for which the inhibition result in the data set on A549 [6] is “inactive”.

As to `O=C1OC(O)C(c2cc3ccccc3s2)=C1Br` (stereo not drawn), the IC50 on Prostaglandin E synthase was more than 10 µM.

With `O=C1OC(O)C(c2ccc(C(=O)N3CCCC3)cc2)=C1Br` (stereo not drawn), the inhibition result in the data set on A549 [6] was “inactive”.

`C[C@@H]1C[C@H]2[C@@H]3CCC4=CC(=O)C=C[C@]4(C)[C@@]3(F)[C@@H](O)C[C@]2(C)[C@@]1(O)C(=O)CO`: in the data set on A549 [10], the inhibition result is “Active”.

Take `O=C1OC(O)C(c2ccc(C(=O)N3CCCCC3)cc2)=C1Br` (stereo not drawn): the inhibition entry in the data set with A549 [6] was “inactive”.

For the molecule `O=C1OC(O)C(c2cccc(C(=O)N3CCOCC3)c2)=C1Br` (stereo not drawn), the inhibition entry with A549 [6] is “inactive”.

The record behind these values is ChEMBL document CHEMBL2069190, “Identification of new γ-hydroxybutenolides that preferentially inhibit the activity of mPGES-1” (Bioorg Med Chem, 2012).
